Laboratory results: ChEMBL document CHEMBL1255364, “Delayed development of linezolid resistance in Staphylococcus aureus following exposure to low levels of antimicrobial agents” (2008)
In brackets after ≈: the same amount, converted by molar mass. Activity calls are given as the source filed them. The rule behind the calls is not given here.

Key:
[1] = system: Staphylococcus aureus; assay: Suppression of resistance related recombination in Staphylococcus aureus RN4220 at 0.25 times IC50 at 42 degC
[2] = system: Staphylococcus aureus; assay: Suppression of drug resistance development in recA-deficient Staphylococcus aureus KB103 assessed as prolonged length of subculture to develop Linezolid resistance at 4 times MIC and 0.25 times IC50 after 20 days; assay type: functional, organism-based
Summary of the method: (§1)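 Stationary-phase MHB cultures were exposed for 6 h to linezolid at 4× MIC, with secondary agent(s) at 0.25× IC50. IC50 was the concentration halving growth rate by culture absorbance. A 5 μl aliquot was transferred to fresh drug-free medium and the cycle repeated. […] Four runs were done, with days to resistance averaged to the nearest day.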

[3] = system: Staphylococcus aureus; assay: Suppression of drug resistance development in Staphylococcus aureus isolate EMRAS-15 assessed as prolonged length of subculture to develop Linezolid resistance at 4 times MIC and 0.25 times IC50 after 25 days; assay type: functional, organism-based
Summary of the method: as §1

[4] = system: Staphylococcus aureus; assay: Suppression of drug resistance development in Staphylococcus aureus RN4220 assessed as prolonged length of subculture to develop Linezolid resistance at 4 times MIC and 0.25 times IC50 after 25 days; assay type: functional, organism-based
Summary of the method: as §1

[5] = system: Staphylococcus aureus; assay: Suppression of drug resistance development in Staphylococcus aureus RN4220 assessed as assessed as prolonged length of subculture to develop Linezolid resistance at 0.25 times IC50
[6] = system: Staphylococcus aureus; assay: Antibacterial activity against Staphylococcus aureus KM183 after 18 to 24 hrs by broth microdilution method selected after 16 ug/ml drug exposure for 6 hrs by culture absorbance method; assay type: functional
Summary of the method: (§2)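 Broth microdilution in Mueller-Hinton broth per BSAC guidelines. MIC read as the lowest concentration completely inhibiting visible growth after 18 to 24 h at 37°C. Strains were linezolid-selected derivatives recovered from repeated 6-h linezolid exposure cycles.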

[7] = system: Staphylococcus aureus; assay: Suppression of drug resistance development in LZD intermediate-resistant Staphylococcus aureus KM183 assessed as prolonged length of subculture to develop Linezolid resistance at 4 times MIC and 0.25 times IC50 after 8 days; assay type: functional, organism-based
Summary of the method: as §1

[8] = system: Staphylococcus aureus; assay: Antibacterial activity against Staphylococcus aureus KM51 after 18 to 24 hrs by broth microdilution method selected after 16 ug/ml drug exposure for 6 hrs by culture absorbance method; assay type: functional
Summary of the method: as §2

[9] = system: Staphylococcus aureus; assay: Antibacterial activity against Staphylococcus aureus KM187 after 18 to 24 hrs by broth microdilution method selected after 16 ug/ml drug exposure for 6 hrs by culture absorbance method; assay type: functional
Summary of the method: as §2

[10] = system: Staphylococcus aureus; assay: Antibacterial activity against Staphylococcus aureus KM53 after 18 to 24 hrs by broth microdilution method selected after 16 ug/ml drug exposure for 6 hrs by culture absorbance method; assay type: functional
Summary of the method: as §2

[11] = system: Staphylococcus aureus; assay: Antibacterial activity against Staphylococcus aureus KM50 after 18 to 24 hrs by broth microdilution method selected after 16 ug/ml drug exposure for 6 hrs by culture absorbance method; assay type: functional
Summary of the method: as §2

[12] = system: Staphylococcus aureus; assay: Antibacterial activity against Staphylococcus aureus KM52 after 18 to 24 hrs by broth microdilution method selected after 16 ug/ml drug exposure for 6 hrs by culture absorbance method; assay type: functional
Summary of the method: as §2

[13] = system: Staphylococcus aureus; assay: Suppression of drug resistance development in Staphylococcus aureus RN4220 assessed as assessed as prolonged length of subculture to develop Linezolid resistance at 0.25 times MIC; assay type: functional

**Q.** Which results are given for `CC(=O)O[C@H]1C[C@@]2(C)[C@@H](C[C@@H](O)[C@H]3[C@@]4(C)CC[C@@H](O)[C@@H](C)[C@@H]4CC[C@@]32C)/C1=C(\CCC=C(C)C)C(=O)O`?
**A.** inhibition [1]: Active; Activity [2]: Active; Activity [3]: Active; Activity [4]: Active

**Q.** With `CO[C@H]1/C=C/O[C@@]2(C)Oc3c(C)c(O)c4c(O)c(c(/C=N/N5CCN(C)CC5)c(O)c4c3C2=O)NC(=O)/C(C)=C\C=C\[C@H](C)[C@H](O)[C@@H](C)[C@@H](O)[C@@H](C)[C@H](OC(C)=O)[C@@H]1C` as the molecule, how does the inhibition [1] read?
**A.** Active

**Q.** And the Activity [2]?
**A.** Active

**Q.** What about the Activity [4] of the same molecule?
**A.** Active

**Q.** For `O=C(O)c1cn(C2CC2)c2cc(N3CCNCC3)c(F)cc2c1=O` [CIPROFLOXACIN], which Time [5] is on record?
**A.** 14 days

**Q.** Which results are given for `CC(=O)NC[C@H]1CN(c2ccc(N3CCOCC3)c(F)c2)C(=O)O1` [LINEZOLID]?
**A.** MIC [6]: 16 µg/mL (≈ 47.4 µM); Activity [7]: Active; MIC [8]: 32 µg/mL (≈ 94.9 µM); Activity [2]: Active; MIC [9]: 32 µg/mL (≈ 94.9 µM); MIC [10]: 32 µg/mL (≈ 94.9 µM); MIC [11]: 32 µg/mL (≈ 94.9 µM); MIC [12]: 32 µg/mL (≈ 94.9 µM)

**Q.** `CO[C@@H]1[C@@H](OC(N)=O)[C@@H](O)[C@H](Oc2ccc3c(O)c(NC(=O)c4ccc(O)c(CC=C(C)C)c4)c(=O)oc3c2C)OC1(C)C` [NOVOBIOCIN] was tested. Which Time [5] did it give?
**A.** 14 days

**Q.** Which Time [5] does the source give for `CN(C)[C@@H]1C(O)=C(C(N)=O)C(=O)[C@@]2(O)C(O)=C3C(=O)c4c(O)cccc4[C@@](C)(O)[C@H]3C[C@@H]12` [TETRACYCLINE] here?
**A.** 14 days

**Q.** How did the TIME [13] turn out when GENTAMICIN was run?
**A.** 336 h
